Source: PubChem (several laboratories)
HSP90 inh: HSP90 inhibitors, primary screen, cell lysate, luminescence. Heat shock protein HSP 90 (rabbit reticulocyte lysate; luciferase refolding). AID 1789, 2009. Rabbit reticulocyte lysate, luciferase refolding luminescence, 3 h. inhibition, % at 5.6 µM. 0.91% of 290,000 active;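 active = inhibition above the screen-wide mean plus 3 SD, computed separately per campaign, cut at about 16% in these data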;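 note: 0% = DMSO wells and 100% = 60 µM geldanamycin wells; inhibitors lower the luminescence because luciferase stays unfolded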
DNA FID counter: compounds displacing fluorescent DNA intercalator, primary screen, artefact control for HCV NS3 helicase inhibitor project, biochemical, FID fluorescence; AID 1845, 2009; 0.17% of 290,000 active; inhibition, % at 7.9 µM; DNA fluorescent intercalator displacement; in the data active = inhibition above about 37%;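 note: 0% = vehicle and 100% = reference compound; higher means more ethidium bromide displaced from hairpin DNA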
HCV core dimer: inhibitors of HCV core protein dimerization, primary screen, biochemical, TR-FRET, high-throughput. TR-FRET GST/Flag-core106 dimerization, 1536-well. inhibition, % at 5 µM. 0.33% of 300,000 active. AID 1899, 2009;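 active = inhibition above the mean of all tested compounds plus 3 SD, set per screening campaign, cut at about 45% in these data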
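Assay system: Tagged HCV core106 pair (GST and Flag) | Buffer or medium: KF-containing HEPES buffer, pH 7.45, DTT, CHAPS, BSA | Also added: Eu donor and XL665 acceptor anti-tag antibodies | Dosing: One concentration, 5 µM, in 0.5% DMSO | Timing: 4 h at 22.5 °C | Technique: TR-FRET 671 and 617 nm emission | Repeats: Singlicate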
HSF1 inhib: HSF1 inhibitors in luciferase reporter cells, primary screen, cell-based, NIH3T3, luminescence | 0.77% of 300,000 active | activity change, negative = inhibition, % at 7.5 µM (by protocol) | NIH3T3-HGL HSE-luciferase, MG132-induced, luminescence 8 h; stronger effect = lower value;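 active = more than half of replicate wells show activity change below -50%, luminescence cut by over half; inconclusive = some wells, but at most half, below -50%; inactive = no replicate well below -50%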;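 note: luciferase reports HSF-1 transcriptional activity via heat shock element; 0% = median of DMSO wells and -100% = zero luminescence signal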
HCV NS3 hel inh: inhibitors of HCV NS3 helicase, primary screen, biochemical, Cy5 molecular beacon fluorescence; Hepatitis C virus NS3 helicase; NS3 helicase DNA unwinding; inhibition, % at 10.9 µM; 0.56% of 290,000 active;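 active = inhibition above the mean of all tested compounds plus 3 SD, set per campaign, cut at about 35% in these data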;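 note: 0% = DMSO wells and 100% = thioflavine S control wells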
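Assay system: hepatitis C virus NS3 helicase domain fragment enzyme. Also added: annealed dual-labelled DNA beacon duplex, ATP-started. Timing: 1 h reaction at 25 °C, ATP-initiated. Technique: Cy5 fluorescence at 0 and 60 min, beacon hairpin quenching. Evaluation: % inhibition of unwinding. Replication: one well per compound.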
HSF-1 act: HSF-1 activators, primary screen, NIH3T3-HGL cells, MG132 stress, luminescence, single point. NIH3T3-HGL HSF-1 luciferase reporter, 8 h; 100% = twice DMSO control signal. 1.7% of 300,000 active. activation, % at 9 µM;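 active = mean replicate activation of at least 50% with a set share of replicates each reaching 50%; inconclusive = only one of those two conditions met; inactive = mean below 50% and too few replicates reaching it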;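 note: 0% = median of the neutral control wells and 100% = twice that signal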
HSP90 inh confirm: HSP90 inhibitors, confirmation, cell lysate, luminescence; shares compounds with HSP90 inh; rabbit reticulocyte lysate, luciferase refolding luminescence, 3 h; inhibition, % at 5.9 µM; 64% of 2,300 active; AID 1846, 2009; in the data active = inhibition above about 18%;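 note: 0% = vehicle wells and 100% = reference inhibitor wells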
FLuc counter: firefly luciferase inhibitors, HSP90 counter-screen, confirmation, artefact control for HSP90 inhibitor project, biochemical, luminescence, triplicate. shares compounds with HSP90 inh. purified native firefly luciferase. inhibition, % at 5.9 µM. 48% of 2,300 active. AID 1847, 2009;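 active = inhibition above the mean inhibition of all tested sample wells plus 3 SD, cut at about 10% in these data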;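 note: 0% = DMSO with luciferase and 100% = wells lacking luciferase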
Target sequence (P08659 whole entry, looked up): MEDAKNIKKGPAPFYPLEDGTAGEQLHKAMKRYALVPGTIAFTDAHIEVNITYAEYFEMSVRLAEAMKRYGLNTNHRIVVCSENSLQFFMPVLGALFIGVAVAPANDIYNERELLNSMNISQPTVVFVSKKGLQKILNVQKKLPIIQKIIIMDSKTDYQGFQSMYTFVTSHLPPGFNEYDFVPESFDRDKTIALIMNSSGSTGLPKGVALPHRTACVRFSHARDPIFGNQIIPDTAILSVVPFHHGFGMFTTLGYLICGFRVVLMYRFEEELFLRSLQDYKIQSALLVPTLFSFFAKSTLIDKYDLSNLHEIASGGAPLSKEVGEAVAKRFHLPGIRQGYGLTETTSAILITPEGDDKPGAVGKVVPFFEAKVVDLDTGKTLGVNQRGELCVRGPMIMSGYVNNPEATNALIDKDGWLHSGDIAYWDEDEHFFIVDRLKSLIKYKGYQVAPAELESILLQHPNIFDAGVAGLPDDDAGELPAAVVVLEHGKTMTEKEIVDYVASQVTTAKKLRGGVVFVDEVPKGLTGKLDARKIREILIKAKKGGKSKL
An asterisk follows results filed as active; u = inconclusive; x = not tested or not shown. The list is not random: actives were taken first. Their share in the collection is about 3.9%.

SMILES	HSP90 inh	DNA FID counter	HCV core dimer	HSF1 inhib	HCV NS3 hel inh	HSF-1 act	HSP90 inh confirm	FLuc counter
Cc1ccccc1-c1ccc(=O)n(CC(=O)Nc2ccc(N3CCOCC3)cc2)n1	43*	-23	6	14	1	25	0	-5
C=CCc1ccc(OCc2ccc(C(=O)OC)o2)c(OC)c1	25*	-24	0	39	1	59*	55*	-23
COc1cccc(NC(=O)Nc2ccc(C(C)(C)C)cc2)c1	4	-2	x	-4	-5	-8	x	x
CC(c1ccon1)N(C)Cc1cn(Cc2ccccc2)nc1-c1ccc2c(c1)OCO2 (stereo unspecified)	3	-1	7	-4	-19	7	x	x
CN(Cc1ccco1)C(=O)Cn1cc(S(=O)(=O)N2CCCC2)c(S(=O)(=O)N2CCCC2)c1	-2	-21	-4	-4	16	6	x	x
Cc1onc(-c2cccc(Cl)c2Cl)c1C(=O)O/N=C(\N)c1ccc([N+](=O)[O-])o1	33*	6	1	9	-9	25	-4	-7
O=C(CSc1nnc(-c2ccncc2)o1)Nc1ccccc1Cl	0	0	-5	1	-6	6	x	x
Cc1ccc(S(=O)(=O)N2CCCCC2)cc1NC(=O)COC(=O)C1CC2C=CC1C2 (stereo unspecified)	4	-16	-2	-4	1	10	x	x
CCOc1c2ccccc2nn1CCO	x	x	-10	x	x	x	x	x
O=S(=O)(c1ccccc1)c1nc(-c2cccc(Cl)c2)oc1N1CCOCC1	2	-33	-2	2	0	15	x	x
NNC(=O)c1c(O)c2cccc3c2n(c1=O)CCC3	19*	-6	-11	-3	-4	-3	3	-5
CCCCn1c(NC(=O)c2ccc(Br)o2)c(S(=O)(=O)c2ccccc2)c2nc3ccccc3nc21	34*	2	17	x	4	x	3	-6
CCn1c(C)nc2cc(C(=O)NNC(=S)Nc3ccccc3Cl)ccc21	-5	-6	1	-34	-2	-43	x	x
Cn1cccc1Cc1nnc(SCC(=O)N2CCCC2)n1CCc1ccccc1	-3	-37	0	9	10	0	x	x
O=C(COc1ccccc1)N1CCc2ccccc21	8	-5	-14	26	5	48	x	x
CN(C(=O)c1cccc(Nc2ccc(-c3ccc4c(c3)OCCO4)nn2)c1)C1CCCCC1	0	-29	20	x	-22	x	x	x
CC(C)(C)N=C1NN=C(c2ccc(Cl)cc2)CS1	20*	2	-1	u	-8	-59	22*	22*
COCCCNC(=O)C1CC(=O)N(C2CCCC2)C1 (stereo unspecified)	4	1	-6	x	10	x	x	x
CN=c1scc(-c2ccccc2Br)n1/N=C/c1ccc[nH]1	62*	-6	0	-6	26	4	72*	70*
COc1ccc(OC)c(Nc2nc(-c3sc(NC(=O)c4ccccc4)nc3C)cs2)c1	27*	-2	11	13	-3	15	19*	-5
Cc1ccc2nc(SCC(=O)Nc3nonc3C)[nH]c2c1	4	-4	-12	-6	13	2	x	x
COc1ccccc1NC(=O)C(C)OC(=O)c1cccc(-n2cnnn2)c1 (stereo unspecified)	x	x	-2	0	x	19	x	x
CC(=O)c1ccccc1OCCCN1CCCCC1	28*	10	-5	-15	-2	-16	14	-1
CCN(CC)c1ccc2cc(/C(N)=N/NC(=O)c3cccs3)c(=O)oc2c1	22*	-2	-4	-10	8	-15	4	-1
Cc1nc(N)sc1-c1csc(Nc2ccccn2)n1	5	6	x	-16	12	-11	x	x
SMILES	HSP90 inh	DNA FID counter	HCV core dimer	HSF1 inhib	HCV NS3 hel inh	HSF-1 act	HSP90 inh confirm	FLuc counter
Cc1ccc(/C=C2/C(=O)c3ccc(C(=O)O)cc3C2=O)o1	22*	-4	x	-1	30	2	46*	-32
CN1C(=O)C2(c3ccccc31)C1CCCC=C1C(C#N)=C(N)C2(C#N)C#N (stereo unspecified)	1	-2	1	x	10	x	x	x
Cc1ccc(-c2cc(C(=O)N3CCCC(C(F)(F)F)C3)c3ccccc3n2)o1 (stereo unspecified)	x	x	7	1	x	2	x	x
COc1ccc(Cl)cc1NC(=O)CCc1nc(-c2ccccc2F)no1	27*	0	1	57	0	69*	1	-3
Cc1cc(C)c(S(=O)(=O)/N=C2\C=C(Nc3ccc(C(=O)O)cc3)C(=O)c3ccccc32)c(C)c1	46*	2	-1	-87*	-23	-88	79*	-9
CCOC(=O)c1c(S(=O)(=O)N2CCCC(C(=O)Nc3cccc(C)n3)C2)c(C)n(C)c1C (stereo unspecified)	21*	-34	0	-5	2	10	3	-3
COC(=O)C1CCN(C(=O)c2ccc3nc(-c4cccc(OC)c4)oc3c2)CC1	51*	-30	1	-12	1	-7	63*	-10
O=C(CSc1nc2ccccc2[nH]1)NCCc1ccc(Cl)cc1	25*	-6	-3	10	-11	25	1	-4
O=C(Nc1ccc2[nH]ccc2c1)c1ccccc1	44*	1	1	1	3	10	56*	30*
O=C(CSCc1ccco1)N1CCc2ccccc21	2	-14	3	28	7	u	x	x
O=C(Nc1ccc2ccccc2c1)c1ccc(Cl)cc1Cl	17*	-2	-6	13	0	51*	37*	20*
CCOC(=O)/C(=C/c1ccc(OC(=O)c2ccncc2)cc1)C(C)=O	-2	6	-1	16	-7	14	x	x
CC1=C(C(=O)OCc2ccccc2)C(c2ccccc2OS(=O)(=O)c2ccccc2[N+](=O)[O-])NC(=O)N1CCCC(=O)O (stereo unspecified)	x	x	5	-3	x	9	x	x
CCOC(=O)c1ccc(COc2ccc(C(C)C)cc2)o1	33*	-5	11	25	-9	54*	71*	-13
